Measurements of several laboratories.
Compare with care: the assays were run in different laboratories.
Read-out: cell growth or viability

CCCS(=O)(=O)Oc1cc(C=NNC(=O)c2nc3ccccc3s2)ccc1OC has a cell death of 33% (PC-3; MTT; 100 µM, 48 h).
For Cc1nc(Nc2ncc(C(=O)Nc3c(C)cccc3Cl)s2)cc(N2CC[C@H](O)C2)n1, the inhibition was 93% (MEG-01; ATP luminescence; 10 µM, 72 h).
For COc1cc(C=NNC(=O)c2nc3ccccc3s2)ccc1O, the cell death was 29.4% (PC-3; MTT; 100 µM, 48 h).
For C[C@H](Nc1ccc2c(c1)OCCn1cc(N3C(=O)OC[C@H]3C(F)F)nc1-2)C(N)=O, the EC50 was 0.3 nM (NCI-H1048; ATP luminescence; 5 days).
For CCc1nc(C(N)=O)c(Nc2ccc(N3CCC(N4CCN(C)CC4)CC3)c(OC)c2)nc1NC1CCOCC1, the GI50 was 70 nM (EOL1; 72 h).
CCCCCCCCCCCCCCCCCCOc1ccc(CC(=O)OCC[N+]2(C)CCCC2)cc1 gave an inhibition of 3.23% (NCI-H522; SRB; 10 µM).
The inhibition of NCCC(=O)Nc1ccccc1/N=c1\cc(-c2ccc3c(c2)OCCO3)oc2cc(F)ccc12 is reported as -8.9% (A549; CCK-8; 1 µM).
C=C(NC(=O)C(=C)NC(=O)c1csc(C2=N[C@@H]3c4csc(n4)[C@H]4NC(=O)c5csc(n5)[C@H]([C@](C)(O)[C@@H](C)O)NC(=O)[C@H]5CSC(=N5)/C(=C/C)NC(=O)[C@H]([C@@H](C)O)NC(=O)c5csc(n5)[C@]3(CC2)NC(=O)[C@H](C)NC(=O)C(=C)NC(=O)[C@H](C)NC(=O)[C@H]([C@@H](C)CC)N[C@@H]2C=Cc3c([C@H](C)O)cc(nc3[C@H]2O)C(=O)O[C@@H]4C)n1)C(N)=O gave an EC50 of 900 nM (U-251).
The inhibition of CS(=O)(=O)NCCC(=O)Nc1ccccc1/N=c1\cc(-c2ccc3nc(N)oc3c2)oc2ccccc12 is reported as -5.4% (A549; CCK-8; 1 µM).
CCCCCCCCCCCCCCCCCCOc1ccc(CC(=O)OCC[N+]2(C)CCOCC2)cc1 has an inhibition of 5.79% (NCI-H522; SRB; 10 µM).
Nc1nc2ccc(-c3c/c(=N\c4ccccc4NC(=O)CCN4CCOCC4)c4ccccc4o3)cc2o1 gave an inhibition of 16.4% (A549; CCK-8; 1 µM).
With Cc1n[nH]c2ccc3nc(-c4ccc(C(=O)NCCN(C)C)cc4F)c4c(c3c12)CCCC4 the GI50 was 89 nM (EOL1; 72 h).
For CNCCC(=O)Nc1ccccc1/N=c1\cc(-c2ccc3nc(N)oc3c2)oc2ccccc12, the inhibition was 7.88% (A549; CCK-8; 1 µM).
For CCCCCCCCCCCCCCCCCCOc1cccc(CC(=O)OCC[N+]2(C)CCOCC2)c1, the inhibition was 16.9% (NCI-H522; SRB; 10 µM).
For O=c1[nH]cc(F)c(=O)[nH]1, the cell death was 10.7% (PC-3; MTT; 100 µM, 48 h).
For CC(C)(C)c1cc(NC(=O)Nc2ccc(-c3cn4c(n3)sc3cc(OCCN5CCOCC5)ccc34)cc2)no1, the GI50 was under 0.1 nM (EOL1; 72 h).
For CCCCCCCCCCCCCCCCCCOc1cccc(CC(=O)OCC[N+]2(C)CCCC2)c1, the inhibition was 36.6% (NCI-H522; SRB; 10 µM).
NCC(=O)Nc1ccccc1/N=c1\cc(-c2ccc3c(c2)OCCO3)oc2ccccc12 has an inhibition of -0.04% (A549; CCK-8; 1 µM).
With CCCCCCCCCCCCCCCCCCOc1cccc(CC(=O)OCC[N+]2(C)CCCCC2)c1 the inhibition was 28.5% (NCI-H522; SRB; 10 µM).
COc1ccc2/c(=N/c3ccccc3NC(=O)CN)cc(-c3ccc4c(c3)OCCO4)oc2c1 gave an inhibition of 0.19% (A549; CCK-8; 1 µM).
CCCCCCCCCCCCCCCCCCOCC(COP(=O)([O-])OCC[N+](C)(C)C)OC (stereo not drawn) has an inhibition of 27% (NCI-H522; SRB; 10 µM).
For CN(C)CCNC(=O)c1ccc(-c2nc3ccc4[nH]ncc4c3c3c2CCCCC3)cc1, the GI50 was 143 nM (EOL1; 72 h).
With CCCCCCCCCCCCCCCCCCOc1ccc(CC(=O)OCC[N+](CC)(CC)CC)cc1 the inhibition was 26.6% (NCI-H522; SRB; 10 µM).
For CN(C)CCNC(=O)c1ccc(-c2nc3ccc4[nH]ncc4c3c3c2CCCC3)c(F)c1, the GI50 was 42 nM (EOL1; 72 h).
